Reference: ChEMBL document CHEMBL1240337, “Identification of proteases that regulate erythrocyte rupture by the malaria parasite Plasmodium falciparum” (Nat Chem Biol, 2008)
The source made the active and inactive calls. The calls are words filed in the database; no cut-off is given here.

Legend:
[1] = tested on: Plasmodium falciparum; assay: Inhibition of Plasmodium falciparum 3D7 falcipain-2 by fluorescence spectrophotometry
[2] = tested on: Plasmodium falciparum; assay: Antiplasmodial activity against Plasmodium falciparum schizont infected in human erythrocytes assessed as effect on parasite ring-to-schizont morphology at 1 to 50 uM after 24 by propidium iodide staining-based FACS analysis; format: functional, organism-based
[3] = tested on: Plasmodium falciparum; assay: Antiplasmodial activity against Plasmodium falciparum schizont infected in human erythrocytes assessed as effect on schizont morphology at 1 to 50 uM after 24 by propidium iodide staining-based FACS analysis; format: functional, organism-based
[4] = biological target: T1, Preprocathepsin c, putative (Plasmodium falciparum 3D7) (UniProt Q8I0V1); assay: Inhibition of Plasmodium falciparum 3D7 PFL2290w by fluorescence spectrophotometry
T1 sequence (whole entry): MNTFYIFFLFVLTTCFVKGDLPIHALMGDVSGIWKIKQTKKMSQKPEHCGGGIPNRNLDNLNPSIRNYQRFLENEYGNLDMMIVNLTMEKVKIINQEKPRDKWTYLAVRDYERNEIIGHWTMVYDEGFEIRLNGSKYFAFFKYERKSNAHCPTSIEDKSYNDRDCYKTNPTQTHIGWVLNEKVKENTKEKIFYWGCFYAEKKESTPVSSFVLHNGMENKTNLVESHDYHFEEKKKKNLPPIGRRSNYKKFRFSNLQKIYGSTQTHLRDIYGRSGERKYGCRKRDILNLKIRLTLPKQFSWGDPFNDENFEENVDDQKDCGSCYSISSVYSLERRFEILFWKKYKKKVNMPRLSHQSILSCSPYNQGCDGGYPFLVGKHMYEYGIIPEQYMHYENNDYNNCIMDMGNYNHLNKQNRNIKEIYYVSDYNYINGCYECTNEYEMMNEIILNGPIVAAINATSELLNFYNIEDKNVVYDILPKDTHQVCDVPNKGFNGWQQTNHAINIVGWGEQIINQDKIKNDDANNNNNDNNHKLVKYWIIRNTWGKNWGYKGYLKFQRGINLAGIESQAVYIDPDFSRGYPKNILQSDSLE

[5] = biological target: T2, Cysteine proteinase falcipain-1 (Plasmodium falciparum 3D7) (UniProt Q8I6V0); assay: Inhibition of Plasmodium falciparum 3D7 falcipain-1 by fluorescence spectrophotometry
T2 sequence (whole entry): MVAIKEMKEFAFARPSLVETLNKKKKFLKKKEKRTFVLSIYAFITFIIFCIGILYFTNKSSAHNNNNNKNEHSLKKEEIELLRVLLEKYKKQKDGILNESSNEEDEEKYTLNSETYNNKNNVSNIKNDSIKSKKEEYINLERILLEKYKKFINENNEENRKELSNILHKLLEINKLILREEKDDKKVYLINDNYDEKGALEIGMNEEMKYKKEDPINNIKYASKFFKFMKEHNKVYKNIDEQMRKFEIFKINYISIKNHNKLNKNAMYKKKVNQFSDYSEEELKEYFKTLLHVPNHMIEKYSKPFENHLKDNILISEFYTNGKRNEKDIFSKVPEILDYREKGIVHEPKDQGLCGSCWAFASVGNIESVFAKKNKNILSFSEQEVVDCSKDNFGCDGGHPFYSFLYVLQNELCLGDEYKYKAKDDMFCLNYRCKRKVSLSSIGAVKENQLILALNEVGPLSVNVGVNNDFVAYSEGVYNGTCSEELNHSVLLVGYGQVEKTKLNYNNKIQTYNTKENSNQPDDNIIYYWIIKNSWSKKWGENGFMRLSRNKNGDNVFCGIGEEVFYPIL

[6] = biological target: T3, Falcipain-3 (Plasmodium falciparum 3D7) (UniProt Q8IIL0); assay: Inhibition of Plasmodium falciparum 3D7 falcipain-3 by fluorescence spectrophotometry
T3 sequence (whole entry): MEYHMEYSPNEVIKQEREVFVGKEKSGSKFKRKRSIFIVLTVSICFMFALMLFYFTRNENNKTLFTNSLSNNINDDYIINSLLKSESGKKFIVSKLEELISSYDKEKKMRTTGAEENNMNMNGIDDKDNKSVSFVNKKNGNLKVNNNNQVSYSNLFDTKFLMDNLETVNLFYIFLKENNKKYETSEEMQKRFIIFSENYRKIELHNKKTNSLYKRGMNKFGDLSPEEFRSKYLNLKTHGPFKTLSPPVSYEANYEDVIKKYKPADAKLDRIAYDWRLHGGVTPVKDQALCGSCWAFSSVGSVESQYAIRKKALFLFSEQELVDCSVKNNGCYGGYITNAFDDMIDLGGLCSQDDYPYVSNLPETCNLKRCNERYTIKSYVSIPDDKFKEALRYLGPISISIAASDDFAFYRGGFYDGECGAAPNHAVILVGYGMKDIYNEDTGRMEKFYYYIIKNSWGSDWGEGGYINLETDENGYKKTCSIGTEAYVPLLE

[7] = Cytotoxicity against african green monkey BSC1 cells after 24 hrs by celltiter glo assay; format: cell-based; conditions: chlorocebus aethiops, bsc-1, 24 h
Outline: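 BSC-1 African green monkey kidney epithelial cells exposed to compounds; viability read by CellTiter-Glo luminescence.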

[8] = tested on: Plasmodium falciparum; assay: Antiplasmodial activity against Plasmodium falciparum schizont infected in human erythrocytes assessed as inhibition of ring-stage parasite growth at 1 to 50 uM after 24 by propidium iodide staining-based FACS analysis; format: functional, organism-based

| Structure (SMILES) | inhibition [1] | Activity [2] | Activity [3] | inhibition [4] | inhibition [5] | inhibition [6] | Activity [7] | inhibition [8] |
| --- | --- | --- | --- | --- | --- | --- | --- | --- |
| CCC[C@H](N)C(=O)N[C@H](/C=C/S(=O)(=O)c1ccccc1)CCc1ccccc1 | Active | inactive | inactive | inactive | Active | Active | Non-toxic | Active |
| C[C@H](N)C(=O)N[C@H](/C=C/S(=O)(=O)c1ccccc1)CCc1ccccc1 | Active | inactive | inactive | inactive | Active | Active | Non-toxic | Active |
